Data: PubChem BioAssay
Where “and” joins values, the source holds several entries; their conditions need not be identical. Equal values may be shown once. Calls of active or inactive are those of the source.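 How the source made its calls, unless noted: active means viability at or below 30% in both replicate assays; inconclusive means viability at or below 30% in just one of the two assays; inactive means the rest.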

Columns and labels:
[1] = reduced viability of SK-BR-3 breast cancer cells – cell-based, 24 h, human, pilot screen (AID 572;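 active means viability at or below 10% of carrier control in both of two separate runs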;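 further: compound exposure lasted between 18 and 24 h rather than exactly 24 h; 100% = carrier-treated control wells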); details: SK-BR-3 viability, CellTiter-Glo luminescence, at 10 µM, stronger effect = lower value
[2] = HUVEC growth inhibition – cell-based, human, primary screen (AID 575); details: HUVEC proliferation, CellTiter-Glo luminescence, 72 h; at 10 µM; stronger effect = lower value;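 further: 100% = median of untreated cell wells with 0.1% DMSO on each plate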
In short: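 Material: primary human umbilical vein endothelial cells / Schedule: 72 h exposure, 37 °C, 5% CO2, 30 min RT equilibration / Signal: ATP-based CellTiter-Glo luminescent read / Read-out basis: percent of median DMSO-control luminescence / Control set: 32 DMSO-only cell-control wells (high), 32 MePR drug-control wells (low) per plate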

[3] = H69AR cell proliferation blockers – human, duplicate replicates, primary screen (AID 580;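 active means viability at or under a set limit in both replicates, limit being median viability minus 3 SD, cut at about 48% in these data, passing the limit was not always enough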;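 further: 100% = mean luminescence of untreated wells and 0% = no signal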); details: H69AR lung tumor cells viability, ATP luminescence, 72 h; at 10 µM; stronger effect = lower value
[4] = MRP1 drug-resistance reversers in H69AR cells – cell-based, doxorubicin co-treatment, pilot screen (AID 601;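 active means viability loss from added drug above about 55%, and viability with drug at most 40%, in both replicates, limit read from the data, passing the limit was not always enough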); details: CellTiter-Glo, 72 h, at 10 µM; for differential viability (reversal): stronger effect = higher value
[5] = yeast transport mutant growth inhibition pilot in 384-well plates, post-Golgi transport modulator project (AID 636; in the data active means inhibition above about 31%); details: absorbance 615 nm, about 18 h, stronger effect = higher value
[6] = growth suppression of yeast trafficking mutant, preliminary HTS, modulators of trafficking downstream of Golgi apparatus project, 1536-format plate, OD 615 nm (AID 637; in the data active means inhibition above about 30%); details: yeast transport mutant growth, absorbance 615 nm, 18 h; stronger effect = higher value
[7] = H69AR cells + 2 uM doxorubicin, measured here: viability with 2 uM doxorubicin, stronger effect = lower value
[8] = H69AR cells, compound alone cytotoxicity

Row | Structure (SMILES) | viability [1] | viability [2] | viability [3] | differential viability (reversal) ([4]; H69AR cells + 2 uM doxorubicin) | viability [4, 7] | viability [4, 8] | inhibition [5] | inhibition [6]
1 | CC(C)(C)c1nnc(NC(=O)C2CCN(c3ncccn3)CC2)s1 | 105% (inactive) | 115% (inactive) | 101% (inactive) | 14.3% (inactive) | 86.6% | 101% | -4.03% (inactive) | -0.82% (inactive)
2 | Cc1ccc(C(C(=O)NC2CCCCC2)N(C(=O)c2csnn2)C2CCCC2)o1 (stereo not drawn) | 108% (inactive) | 101% (inactive) | 80.4% (inactive) | 1.01% (inactive) | 79.4% | 80.4% | -0.65% (inactive) | -2.46% (inactive)
3 | O=C(O)CCN(CCC(=O)O)c1nnc(SCc2ccccc2)s1 | 91% (inactive) | 107% (inactive) | 93.6% (inactive) | 7.11% (inactive) | 86.5% | 93.6% | -6.16% (inactive) | -3.55% (inactive)
4 | CCc1nnc(SCC(=O)NC2CCCCC2)nc1CC | 94% (inactive) | 92.5% (inactive) | 97.9% (inactive) | 13.1% (inactive) | 84.8% | 97.9% | -4.29% (inactive) | -7.7% (inactive)
5 | COc1ccc(N2CCN(C(=O)Cc3ccc(-n4c(=O)[nH]c5ccccc5c4=O)cc3)CC2)cc1 | 103% (inactive) | 75.8% (inactive) | 94.7% (inactive) | 3.2% (inactive) | 91.5% | 94.7% | 0.26% (inactive) | -3.11% (inactive)
6 | CC1=Nn2c(nnc2-c2ccc(F)cc2)SC1 | 85% (inactive) | 97% (inactive) | 97.2% (inactive) | 0.585% (inactive) | 96.6% | 97.2% | -5.14% (inactive) | -2.55% (inactive)
7 | Cc1ccc(-c2nn[nH]n2)cc1 | 109% (inactive) | 112% (inactive) | 107% (inactive) | -4.72% (inactive) | 111% | 107% | -4.79% (inactive) | 2.18% (inactive)
8 | Cc1cc(=O)oc2ccc(OCC(=O)N(Cc3ccc(F)cc3)Cc3ccco3)cc12 | 91% (inactive) | 50.9% (inactive) | 72% (inactive) | 11.6% (inactive) | 60.5% | 72% | -2.47% (inactive) | -9.35% (inactive)
9 | O=c1c2cc3ccccc3n2cnn1Cc1ccccc1F | 100% (inactive) | 57.9% (inactive) | 11.3% (active) | -36.1% (inactive) | 47.4% | 11.3% | -1.95% (inactive) | 2.3% (inactive)
10 | Cn1c(=O)c2c(nc(NCCCO)n2Cc2cccc(Br)c2)n(C)c1=O | 91% (inactive) | 104% (inactive) | 85.7% (inactive) | 0.26% (inactive) | 85.4% | 85.7% | -5.73% (inactive) | 3.64% (inactive)
11 | Cc1cc(C)c(NC(=O)CSc2nnc(-c3ccncc3)n2Cc2ccco2)c(C)c1 | 91% (inactive) | 109% (inactive) | 97.4% (inactive) | 3.25% (inactive) | 94.2% | 97.4% | -2.7% (inactive) | -4.73% (inactive)
12 | COc1ccc2c3c(c(=O)oc2c1OCC(N)=O)CCCC3 | 117% (inactive) | 117% (inactive) | 97.6% (inactive) | 16.2% (inactive) | 81.3% | 97.6% | -5.48% (inactive) | -2.55% (inactive)
13 | O=C(CN1C(=O)c2ccccc2S1(=O)=O)Nc1ccc(S(=O)(=O)N2CCCCCC2)cc1 | 110% (inactive) | 81.4% (inactive) | 103% (inactive) | 14.2% (inactive) | 89.3% | 103% | 5.48% (inactive) | -1.45% (inactive)
14 | Cc1ccc2c(CC(=O)OCc3csc(C)n3)coc2c1 | 106% (inactive) | 90.3% (inactive) | 98.5% (inactive) | 2.5% (inactive) | 96% | 98.5% | -8.78% (inactive) | 3.77% (inactive)
15 | COc1ccc(S(=O)(=O)N2CCN(S(=O)(=O)c3ccc4c(c3)OCCO4)CC2)cc1C | 101% (inactive) | 109% (inactive) | 88.2% (inactive) | 17.5% (inactive) | 70.7% | 88.2% | -5.33% (inactive) | 1.09% (inactive)
16 | COc1nc(-c2ccc(Cl)cc2)ccc1-c1noc(-c2ccncc2)n1 | 109% (inactive) | 103% (inactive) | 82.4% (inactive) | 1.99% (inactive) | 80.4% | 82.4% | -6.99% (inactive) | -7.64% (inactive)
17 | O=C(CSc1nnc(-c2ccco2)n1CC1CCCO1)NC1CCCC1 (stereo not drawn) | 116% (inactive) | 94.6% (inactive) | 94.3% (inactive) | 7.47% (inactive) | 86.8% | 94.3% | -2% (inactive) | -5.27% (inactive)
18 | O=C(O)c1ccc(S(=O)(=O)Cc2ccccc2)cc1 | 95% (inactive) | 102% (inactive) | 87.3% (inactive) | -7.88% (inactive) | 95.2% | 87.3% | -3.29% (inactive) | 1.45% (inactive)

Row | Structure (SMILES) | viability [1] | viability [2] | viability [3] | differential viability (reversal) ([4]; H69AR cells + 2 uM doxorubicin) | viability [4, 7] | viability [4, 8] | inhibition [5] | inhibition [6]
19 | O=C1NC(=O)C(CC(=O)N(c2ccccc2)C2(C(=O)NC3CCCC3)CCCCC2)N1 (stereo not drawn) | 99% (inactive) | 100% (inactive) | 97.2% (inactive) | 8.26% (inactive) | 88.9% | 97.2% | -8.36% (inactive) | 4.36% (inactive)
20 | CCCOc1cccc(NC(=O)c2c(-c3ccccc3)noc2C)c1 | 94% (inactive) | 89.7% (inactive) | 86.7% (inactive) | -15.2% (inactive) | 102% | 86.7% | 0.78% (inactive) | -1.97% (inactive)
21 | O=C(NCc1ccc2c(c1)OCO2)C1CCC(CNS(=O)(=O)c2ccccc2)CC1 (stereo not drawn) | 92% (inactive) | 78.9% (inactive) | 92.2% (inactive) | -1.49% (inactive) | 93.7% | 92.2% | 0.52% (inactive) | 1.15% (inactive)
22 | CCOC(=O)C1/C(=N\O)CC(C)(O)C(C(=O)OCC)C1c1ccc(N(C)C)cc1 (stereo not drawn) | 72% (inactive) | 96.9% (inactive) | 87.5% (inactive) | -13.3% (inactive) | 101% | 87.5% | 1.64% (inactive) | 5.48% (inactive)
23 | CCN(CC)CCn1c(OC)cc(=O)[nH]c1=O | 93% (inactive) | 104% (inactive) | 101% (inactive) | 0.635% (inactive) | 99.9% | 101% | -10% (inactive) | -0.97% (inactive)
24 | NS(=O)(=O)c1cc2c(cc1Cl)NC=NS2(=O)=O | 104% (inactive) | 93.9% (inactive) | 100% (inactive) | 4.17% (inactive) | 95.9% | 100% | 0.13% (inactive) | 1% (inactive)
25 | O=C1c2ccccc2C(=O)N1CCN1CCCCC1 | 98% (inactive) | 129% (inactive) | 103% (inactive) | 4.01% (inactive) | 99.4% | 103% | 3.38% (inactive) | -1.64% (inactive)
26 | Cc1ccccc1-n1c(SCc2c(C)noc2C)nnc1-c1ccncc1 | 92% (inactive) | 87.5% (inactive) | 87.4% (inactive) | 8.34% (inactive) | 79.1% | 87.4% | -3.78% (inactive) | -2% (inactive)
27 | COCCN(CCOC)C(=O)CCn1c(=O)oc2ccccc21 | 95% (inactive) | 105% (inactive) | 89% (inactive) | -7.45% (inactive) | 96.5% | 89% | -3.97% (inactive) | -0.18% (inactive)
28 | COC(=O)c1ccccc1NC(=O)COc1ccc(S(=O)(=O)N2CCCC2)cc1C | 90% (inactive) | 87.1% (inactive) | 74.4% (inactive) | 8.04% (inactive) | 66.4% | 74.4% | -3.03% (inactive) | 3.83% (inactive)
29 | O=C(CN1C(=O)CCS(=O)(=O)c2ccccc21)Nc1cccc(F)c1 | 115% (inactive) | 115% (inactive) | 106% (inactive) | 9.57% (inactive) | 96.5% | 106% | 3.65% (inactive) | -1.09% (inactive)
30 | O=C(Nc1nnc(C2CCCC2)s1)C1CCN(S(=O)(=O)c2ccc(Cl)cc2)CC1 | 92% (inactive) | 94.4% (inactive) | 72.3% (inactive) | 3.83% (inactive) | 68.5% | 72.3% | -5.87% (inactive) | -5.64% (inactive)
31 | CC1=C(C(=O)N2CCOCC2)C(c2ccsc2)C2=C(CCCC2=O)N1 (stereo not drawn) | 96% (inactive) | 107% (inactive) | 90.4% (inactive) | -0.065% (inactive) | 90.5% | 90.4% | -2.47% (inactive) | 7.74% (inactive)
32 | Cc1ccc(N(CC2=NCCN2)c2cccc(O)c2)cc1 | 85% (inactive) and 113% (inactive) | 84.3% (inactive) and 64.3% (inactive) | 98.5% (inactive) and 92.6% (inactive) | -1.66% (inactive) and 11.9% (inactive) | 100% and 80.7% | 98.5% and 92.6% | -1.43% (inactive) and 1.17% (inactive) | -3.17% (inactive) and 0.5% (inactive)
33 | CCCNS(=O)(=O)c1ccc(OCC(=O)Nc2ccccc2F)cc1 | 96.5% (inactive) | 90.3% (inactive) | 87.3% (inactive) | 8.17% (inactive) | 79.1% | 87.3% | -4.21% (inactive) | -0.81% (inactive)
34 | CCCCCCn1c(CN2CCCC(C)C2)nc2c1c(=O)n(C)c(=O)n2C (stereo not drawn) | 57% (inactive) | 111% (inactive) | 101% (inactive) | 7.51% (inactive) | 93.1% | 101% | -7.12% (inactive) | 2.36% (inactive)
35 | CC(=O)OCC(=O)[C@H]1CC[C@H]2[C@@H]3CC=C4C[C@@H](O)CC[C@]4(C)[C@H]3CC[C@]12C | 87% (inactive) | 44.3% (inactive) | 96.8% (inactive) | 4.54% (inactive) | 92.3% | 96.8% | -0.65% (inactive) | 44.5% (active)
36 | Cc1ccc(NC(=O)CC2C(=O)NC3CCCCC3N2C(=O)c2ccc(F)cc2)cc1C (stereo not drawn) | 108% (inactive) | 100% (inactive) | 101% (inactive) | 12.5% (inactive) | 88.5% | 101% | -2.47% (inactive) | 3.11% (inactive)
